Consider eleven molecules from ChEMBL document CHEMBL1152782, “Rational modification of a candidate cancer drug for use against Chagas disease” (J Med Chem, 2009).

Activity calls are given as the source filed them. No cut-off for these calls is given here.

Data set [1] deals with Trypanosoma cruzi. Briefly: Antitrypanosomal activity against Trypanosoma cruzi Tulahuen amastigotes expressing beta-galactosidase in mouse 3T3 fibroblast after 7 days by […]. Format: functional, organism-based. The note with it: 168 h.
Data set [2] addresses Sterol 14-alpha demethylase (Trypanosoma cruzi (strain CL Brener)) (UniProt Q7Z1V1). As to the kind of experiment: Inhibition of Trypanosoma cruzi recombinant sterol 14-alpha-demethylase assessed as drug/enzyme molar ratio required to produce 50 percent decrease in turnover number.
The target in data set [3] is T1, Lanosterol 14-alpha demethylase (Homo sapiens, UniProt Q16850).
T1 sequence (Q16850 whole entry): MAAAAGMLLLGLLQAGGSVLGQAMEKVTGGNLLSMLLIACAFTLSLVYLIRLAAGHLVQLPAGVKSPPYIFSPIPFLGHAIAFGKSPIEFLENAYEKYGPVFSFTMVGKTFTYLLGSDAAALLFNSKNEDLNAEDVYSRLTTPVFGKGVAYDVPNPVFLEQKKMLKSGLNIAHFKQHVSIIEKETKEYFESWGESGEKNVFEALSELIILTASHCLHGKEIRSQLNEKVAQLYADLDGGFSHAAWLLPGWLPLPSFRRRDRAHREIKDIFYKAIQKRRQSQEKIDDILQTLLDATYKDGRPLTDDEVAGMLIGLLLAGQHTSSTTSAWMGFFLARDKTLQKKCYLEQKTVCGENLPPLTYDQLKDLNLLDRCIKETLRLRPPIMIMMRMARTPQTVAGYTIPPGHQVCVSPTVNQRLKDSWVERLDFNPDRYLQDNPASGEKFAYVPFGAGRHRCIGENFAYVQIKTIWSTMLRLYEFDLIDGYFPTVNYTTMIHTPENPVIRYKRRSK
As to the kind of experiment: Inhibition of human sterol 14-alpha-demethylase assessed as drug/enzyme molar ratio required to produce 50 percent decrease in turnover number.

A short description of data set [4]: Cmax in BALB/c mouse at 50 mg/kg, po. In kind it is ADME, organism-based. Also on record: dose 50 mg/kg, route oral. To be noted: in vivo. In outline: (§1)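 Single oral gavage dose of 50 mg/kg, suspended at 10 mg/ml in 20% (w/v) hydroxypropyl beta-cyclodextrin, to uninfected female BALB/c mice (7–8 weeks, ~20 g); timed tail blood, plasma extracted with acetonitrile using an internal standard, quantified by reversed-phase LC-MS (electrospray ion trap); three mice averaged.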

Data set [5] deals with Cytochrome P450 3A4 (Homo sapiens, UniProt P08684). As to the kind of experiment: Inhibition of human recombinant CYP3A4. In kind it is ADME.
Cytochrome P450 3A4, sequence (P08684 whole entry): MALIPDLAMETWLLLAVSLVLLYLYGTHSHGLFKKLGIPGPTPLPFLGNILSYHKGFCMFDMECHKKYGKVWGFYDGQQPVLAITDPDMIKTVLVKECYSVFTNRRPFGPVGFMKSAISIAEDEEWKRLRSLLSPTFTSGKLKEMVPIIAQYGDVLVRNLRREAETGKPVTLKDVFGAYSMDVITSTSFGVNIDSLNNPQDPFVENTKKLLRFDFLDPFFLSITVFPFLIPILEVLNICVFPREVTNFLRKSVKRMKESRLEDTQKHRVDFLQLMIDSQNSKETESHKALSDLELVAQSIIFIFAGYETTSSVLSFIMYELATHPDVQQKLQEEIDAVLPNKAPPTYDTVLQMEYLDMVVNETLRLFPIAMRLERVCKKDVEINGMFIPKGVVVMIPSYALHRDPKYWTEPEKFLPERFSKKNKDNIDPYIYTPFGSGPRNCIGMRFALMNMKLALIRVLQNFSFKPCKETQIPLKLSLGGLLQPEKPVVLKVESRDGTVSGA
Data set [6] has as its system Trypanosoma cruzi. As to the kind of experiment: Antitrypanosomal activity against Trypanosoma cruzi Tulahuen trypomastigotes infected in BALB/c mouse assessed as suppression of parasitemia in blood culture at 100 mg/kg, po twice a day after 7 days of infection for 8 to 13 days and 50 mg/kg, po for 14 to 27 days measured after 100 days by microscopy. Format: functional, organism-based. The procedure, abridged: (§2)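 Female BALB/c mice (7–8 weeks) infected subcutaneously with 5×10^3 Tulahuen trypomastigotes; oral gavage from day 8, groups of 5–6, for 20 days. Benznidazole 100 mg/kg once daily days 8–27; test agents 100 mg/kg twice daily days 8–13 then 50 mg/kg twice daily days 14–27; vehicle 20% hydroxypropyl beta-cyclodextrin twice daily. Parasitemia counted in 5 μL tail blood over 50 high-powered fields.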

Data set [7] relates to Trypanosoma cruzi. As to the kind of experiment: Antitrypanosomal activity against Trypanosoma cruzi Tulahuen trypomastigotes infected in BALB/c mouse assessed as suppression of parasitemia at 100 mg/kg, po after 7 days of infection for 8 to 27 days measured weekly for 8 weeks by microscopy. On the set-up: dose 100 mg/kg. Format: functional, organism-based. In outline: as §2

Data set [8] is described as follows: Elimination half life in BALB/c mouse at 50 mg/kg, po. In kind it is ADME, organism-based. On the set-up: dose 50 mg/kg, route oral. To be noted: in vivo, read-out: beta t1/2 (converted). In outline:
as §1

Data set [9] has as its system Trypanosoma cruzi. Briefly: Antitrypanosomal activity against Trypanosoma cruzi Tulahuen trypomastigotes infected in BALB/c mouse assessed as suppression of parasitemia at 100 mg/kg, po twice a day after 7 days of infection for 8 to 13 days and 50 mg/kg, po for 14 to 27 days measured weekly for 8 weeks by microscopy. Format: functional, organism-based. In outline:
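Female BALB/c mice, 7–8 weeks old, infected s.c. with 5×10^3 Tulahuen trypomastigotes; parasitemic by day 7. From day 8, groups of 5–6 were gavaged 100 mg/kg twice daily (days 8–13), then 50 mg/kg twice daily (days 14–27), in 20% w/v hydroxypropyl-β-cyclodextrin. Parasitemia read in 5 μL tail blood over 50 high-power fields. Day-103 cardiac blood cultured at 28 °C, checked weekly for 8 weeks.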

The nature of data set [10]: Inhibition of rat recombinant protein farnesyltransferase expressed in Sf9 cells by [3H]-scintillation proximity assay. Background: SPA uses beads or plates that emit light when radiolabelled molecules are held near them.
A short description of data set [11]: Ratio of IC50 for rat recombinant protein farnesyltransferase to EC50 for Trypanosoma cruzi Tulahuen expressing beta-galactosidase.
In data set [12] the test system is Mus musculus. As to the kind of experiment: Toxicity in BALB/c mouse at 50 mg/kg, po administered twice a day. Format: organism-based. Also on record: dose 50 mg/kg, route oral. The note with it: in vivo. In outline:
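Infected female BALB/c mice given oral gavage in 20% hydroxypropyl beta-cyclodextrin, 100 mg/kg twice daily days 8–13 then 50 mg/kg twice daily days 14–27; monitored for weight loss and adverse effects.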

Data set [13] can be described thus: Terminal half life in po dosed human administered twice a day. Format: ADME, organism-based. The note with it: in vivo, read-out: beta t1/2 (converted).

Sterol 14-alpha demethylase (Trypanosoma cruzi (strain CL Brener)), sequence (Q7Z1V1 whole entry, looked up): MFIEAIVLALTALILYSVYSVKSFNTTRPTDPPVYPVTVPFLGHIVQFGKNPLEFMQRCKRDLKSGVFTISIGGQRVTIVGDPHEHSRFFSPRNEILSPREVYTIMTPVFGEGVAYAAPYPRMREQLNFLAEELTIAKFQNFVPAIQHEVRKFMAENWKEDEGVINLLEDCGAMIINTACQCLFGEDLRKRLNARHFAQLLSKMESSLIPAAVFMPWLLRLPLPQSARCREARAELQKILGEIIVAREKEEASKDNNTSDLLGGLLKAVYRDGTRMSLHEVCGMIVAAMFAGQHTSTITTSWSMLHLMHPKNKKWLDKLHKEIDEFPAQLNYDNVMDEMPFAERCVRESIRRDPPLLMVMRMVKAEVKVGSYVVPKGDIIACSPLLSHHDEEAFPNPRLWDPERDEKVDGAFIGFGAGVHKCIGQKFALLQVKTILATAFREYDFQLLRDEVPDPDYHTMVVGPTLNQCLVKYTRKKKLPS

Regarding `CC(=O)N1CCN(c2ccc(OCC3COC(Cn4ccnc4)(c4ccc(Cl)cc4Cl)O3)cc2)CC1` (configuration not stated) [KETOCONAZOLE], the EC50 in data set [1] came out at 0.3 nM. Further, the Activity in data set [2] was 0.75; in data set [3], 2.3.
`CO[C@](c1ccc(Cl)cc1)(c1ccc2c(c1)c(-c1cccc(Cl)c1C)cc(=O)n2C)c1cncn1C` (racemic) yielded a maximum concentration (Cmax) in data set [4] of 5 µM. In addition, the figures for the IC50 in data set [5] and in [10] were 870 nM and greater than 5000 nM, respectively. The result in data set [6], in [7] and in [9] was Active. Besides, the EC50 in [1] came out at 0.6 nM. The half-life in [8] is 4 h. The results for the Activity in data set [2], in [3] and in data set [12] were 0.62, 48 and “Non-toxic”, respectively. Moreover, in data set [11], the Ratio IC50/EC50 is greater than 8300.
Consider `Cn1cncc1[C@@](N)(c1ccc(Cl)cc1)c1ccc2c(c1)c(-c1cccc3ccccc13)cc(=O)n2C` (racemic), for which, in data set [1], the EC50 stood at 22 nM. For the same molecule, the IC50 in data set [10] was 485 nM. Further, the Activity in data set [2] is 0.85; in data set [3] it was greater than 100.
Regarding `Cn1cncc1[C@@](N)(c1ccc(Cl)cc1)c1ccc2c(c1)c(-c1cccc(Cl)c1)cc(=O)n2C` [TIPIFARNIB], in data set [13], the half-life was 16 h. Also, the EC50 in data set [1] was found to be 4 nM. The result in data set [9] was inactive. Besides, in [10], the half-inhibitory concentration (IC50) came out at 0.7 nM. In addition, the Activity in data set [2] was 0.48; in [3], greater than 100.
As to `Cc1c(Cl)cccc1-c1cc(=O)n(C)c2ccc([C@](N)(c3ccc(Cl)cc3)c3cncn3C)cc12` (racemic), the IC50 in data set [5] worked out at 1300 nM; in data set [10] it was 294 nM. In data set [1], this molecule registered an EC50 of 21 nM. Moreover, the values for the Activity in data set [2] and in [3] were 0.65 and greater than 100, respectively. Besides, the Ratio IC50/EC50 in data set [11] is 14.
In data set [1], `Cn1cncc1[C@@](N)(c1ccc(Cl)cc1)c1ccc2c(c1)c(-c1ccccc1)cc(=O)n2C` came in with an EC50 of 12 nM. Moreover, the IC50 in data set [10] amounted to 4 nM. Further, in data set [11], the Ratio IC50/EC50 is 0.3.
Take `Cn1cncc1[C@](N)(c1ccc(Cl)cc1)c1ccc2c(c1)c(-c1cccc(Cl)c1)cc(=O)n2C` [(S)-TIPIFARNIB]: the Activity in data set [2] is 0.74; in [3], greater than 100.
`Cc1ccccc1-c1cc(=O)n(C)c2ccc([C@](N)(c3ccc(Cl)cc3)c3cncn3C)cc12` (racemic): the IC50 worked out at 1350 nM in [5] and 300 nM in [10]. This molecule displayed an EC50 in data set [1] of 23 nM. Moreover, the Ratio IC50/EC50 in [11] is 13.
For `Cc1cc([C@@](N)(c2ccc3c(c2)c(-c2cccc(Cl)c2)cc(=O)n3C)c2cncn2C)ccc1Cl` (racemic), the EC50 in data set [1] is 23 nM. Also, the IC50 in data set [10] came out at 13 nM. Besides, in data set [11], the Ratio IC50/EC50 amounted to 0.6.
In data set [1], `CC[C@@H]([C@H](C)O)n1ncn(-c2ccc(N3CCN(c4ccc(OC[C@@H]5CO[C@@](Cn6cncn6)(c6ccc(F)cc6F)C5)cc4)CC3)cc2)c1=O` [POSACONAZOLE] had an EC50 of 0.3 nM.
Regarding `Cn1cncc1[C@@](N)(c1ccc2ccccc2c1)c1ccc2c(c1)c(-c1cccc(Cl)c1)cc(=O)n2C`, the response in data set [1] was half-maximal at 45 nM (EC50). Besides, the IC50 in data set [10] worked out at 17 nM. Further, the Ratio IC50/EC50 in data set [11] is 0.4.

What is called EC50 is the concentration giving half of the maximal effect. The Cmax is the highest concentration seen after dosing. In general, IC50 refers to the point on the concentration scale where inhibition reaches its midpoint.
